Laboratory results: ChEMBL document CHEMBL1124042, “Synthesis and potential antipsychotic activity of 1H-imidazo[1,2-c]pyrazolo[3,4-e]pyrimidines” (J Med Chem, 1988)

Experiments:
Format in all cases: tissue-based
[1] = molecular target: Beta-2 adrenergic receptor (Rattus norvegicus, UniProt P10608); experiment: Displacement of [3H]DHA (Dihydroalprenolol) from beta-2 adrenergic receptor in rat brain
Outline: (§1)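 Rat brain radioligand displacement binding. IC50 values (μM) were derived by nonlinear regression from four or five concentrations of compound.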

[2] = molecular target: Serotonin 1 (5-HT1) receptor (Rattus norvegicus, UniProt P28564+P30940+P19327+P28565); experiment: Displacement of [3H]5-HT from serotonin-1 neurotransmitter receptor in rat brain; outline: as §1
[3] = molecular target: Beta-1 adrenergic receptor (Rattus norvegicus, UniProt P18090); experiment: Displacement of [3H]DHA (Dihydroalprenolol) from beta-1 adrenergic receptor in rat brain; outline: as §1
[4] = molecular target: Serotonin 2 (5-HT2) receptor (Rattus norvegicus, UniProt P30994+P08909+P14842); experiment: Displacement of [3H]spiroperidol from 5-hydroxytryptamine 2 receptor in rat brain; outline: as §1
[5] = molecular target: T1, Adrenergic receptor alpha-2 (Rattus norvegicus, UniProt P22086+P19328+P22909); experiment: Displacement of [3H]clonidine from alpha-2 adrenergic receptor in rat brain; outline: as §1
T1 sequence (P22086 whole entry): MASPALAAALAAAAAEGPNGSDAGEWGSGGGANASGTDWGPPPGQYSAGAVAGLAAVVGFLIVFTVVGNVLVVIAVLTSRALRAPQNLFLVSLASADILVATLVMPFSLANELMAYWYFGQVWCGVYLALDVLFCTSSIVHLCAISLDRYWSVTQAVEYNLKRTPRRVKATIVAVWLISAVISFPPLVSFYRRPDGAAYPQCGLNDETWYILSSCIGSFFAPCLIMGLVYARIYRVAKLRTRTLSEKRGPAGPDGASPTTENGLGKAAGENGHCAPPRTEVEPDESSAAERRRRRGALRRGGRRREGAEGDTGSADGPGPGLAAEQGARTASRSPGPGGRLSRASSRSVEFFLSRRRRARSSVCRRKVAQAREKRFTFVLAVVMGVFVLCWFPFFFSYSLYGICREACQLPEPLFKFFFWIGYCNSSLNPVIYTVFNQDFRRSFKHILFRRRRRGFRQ
T1 sequence (P19328 whole entry): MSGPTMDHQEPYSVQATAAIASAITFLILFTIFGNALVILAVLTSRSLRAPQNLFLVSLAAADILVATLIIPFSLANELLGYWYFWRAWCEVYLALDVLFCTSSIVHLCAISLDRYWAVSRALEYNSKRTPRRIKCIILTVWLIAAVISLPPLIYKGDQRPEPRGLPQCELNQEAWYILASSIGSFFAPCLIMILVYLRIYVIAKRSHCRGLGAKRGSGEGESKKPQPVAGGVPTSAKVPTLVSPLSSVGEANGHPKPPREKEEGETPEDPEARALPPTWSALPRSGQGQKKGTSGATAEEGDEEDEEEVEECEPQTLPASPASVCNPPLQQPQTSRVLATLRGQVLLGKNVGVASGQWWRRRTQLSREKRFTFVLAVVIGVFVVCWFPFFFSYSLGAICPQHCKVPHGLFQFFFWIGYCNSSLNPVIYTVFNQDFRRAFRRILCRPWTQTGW
T1 sequence (P22909 whole entry): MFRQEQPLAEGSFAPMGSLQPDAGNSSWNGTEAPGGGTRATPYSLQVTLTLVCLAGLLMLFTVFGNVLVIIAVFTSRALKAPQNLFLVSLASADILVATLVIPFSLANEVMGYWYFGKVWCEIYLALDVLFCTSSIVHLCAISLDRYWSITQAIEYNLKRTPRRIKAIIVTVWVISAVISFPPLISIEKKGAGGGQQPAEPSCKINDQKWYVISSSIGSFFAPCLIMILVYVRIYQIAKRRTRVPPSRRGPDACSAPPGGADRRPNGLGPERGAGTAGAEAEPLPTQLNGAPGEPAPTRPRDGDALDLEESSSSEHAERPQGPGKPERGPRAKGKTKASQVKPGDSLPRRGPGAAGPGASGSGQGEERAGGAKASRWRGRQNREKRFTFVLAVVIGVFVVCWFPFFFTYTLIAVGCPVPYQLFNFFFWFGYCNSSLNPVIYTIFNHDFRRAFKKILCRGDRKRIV

[6] = molecular target: D(1A) dopamine receptor (Rattus norvegicus, UniProt P18901); experiment: Displacement of [3H]cis-flupenthixol from Dopamine receptor D1 in rat brain

Measured: IC50

Chain of Beta-1 adrenergic receptor (P18090 whole entry): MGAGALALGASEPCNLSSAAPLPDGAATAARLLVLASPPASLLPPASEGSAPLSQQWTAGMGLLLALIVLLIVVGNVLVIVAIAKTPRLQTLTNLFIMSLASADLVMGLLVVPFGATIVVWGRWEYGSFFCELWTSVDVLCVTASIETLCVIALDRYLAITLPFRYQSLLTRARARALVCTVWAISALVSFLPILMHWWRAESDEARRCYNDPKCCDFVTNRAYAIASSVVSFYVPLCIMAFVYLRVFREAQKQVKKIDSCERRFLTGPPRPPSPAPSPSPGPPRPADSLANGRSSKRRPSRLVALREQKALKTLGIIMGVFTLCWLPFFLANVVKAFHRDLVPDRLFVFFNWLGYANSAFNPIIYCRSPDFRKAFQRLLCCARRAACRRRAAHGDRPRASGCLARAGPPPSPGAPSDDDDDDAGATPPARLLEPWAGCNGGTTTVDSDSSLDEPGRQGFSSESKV
Chain of Beta-2 adrenergic receptor (P10608 whole entry): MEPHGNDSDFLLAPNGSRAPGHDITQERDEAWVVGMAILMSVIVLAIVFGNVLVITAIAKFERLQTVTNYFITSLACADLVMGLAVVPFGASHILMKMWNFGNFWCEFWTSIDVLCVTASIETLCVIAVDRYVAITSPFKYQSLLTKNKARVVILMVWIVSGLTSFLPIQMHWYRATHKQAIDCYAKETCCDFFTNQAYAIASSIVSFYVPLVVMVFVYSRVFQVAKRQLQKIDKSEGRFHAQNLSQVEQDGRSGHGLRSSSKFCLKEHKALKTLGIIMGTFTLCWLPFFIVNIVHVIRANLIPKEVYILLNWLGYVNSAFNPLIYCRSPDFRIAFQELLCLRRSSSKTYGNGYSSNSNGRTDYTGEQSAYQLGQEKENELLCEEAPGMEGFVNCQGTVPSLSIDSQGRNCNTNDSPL
Chain of D(1A) dopamine receptor (P18901 whole entry): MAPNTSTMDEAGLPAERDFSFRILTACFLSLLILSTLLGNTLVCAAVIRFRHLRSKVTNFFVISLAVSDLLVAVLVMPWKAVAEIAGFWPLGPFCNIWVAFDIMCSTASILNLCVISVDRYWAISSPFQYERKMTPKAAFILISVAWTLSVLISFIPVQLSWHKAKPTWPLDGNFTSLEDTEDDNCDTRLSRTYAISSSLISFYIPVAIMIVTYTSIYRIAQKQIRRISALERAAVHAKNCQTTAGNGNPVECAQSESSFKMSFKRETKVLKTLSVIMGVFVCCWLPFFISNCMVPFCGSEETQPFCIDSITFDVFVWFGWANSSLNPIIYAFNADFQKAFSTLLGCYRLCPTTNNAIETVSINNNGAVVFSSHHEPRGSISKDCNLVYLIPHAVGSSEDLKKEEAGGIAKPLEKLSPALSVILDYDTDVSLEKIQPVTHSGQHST

CCC1CN2C(C)=Nc3c(C)nn(C)c3C2=N1 (stereo unspecified)
> 10 µM: [1] | [2] | [3] | [4] | [5] | [6]
